Values joined by “and” are separate entries in the source; they are usually repeats but may differ in a detail not shown here. Identical values can stand only once.
Legend:
[1] = Antioxidant activity assessed as superoxide radical-scavenging activity at 1 mM by EPR spectroscopy; type: functional
Summary of the method: (§1)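 Superoxide generated by xanthine (0.2 mM) plus xanthine oxidase (0.02 U/ml) in PBS pH 7.4 containing DEPMPO spin trap (1 mM) and DTPA (0.1 mM), with or without derivative. The DEPMPO-OOH adduct was measured by EPR and double-integrated. Signal is expressed as percent of the level without derivative.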

[2] = Antioxidant activity assessed as superoxide radical-scavenging activity at 100 uM by EPR spectroscopy; type: functional; summary of the method: as §1
[3] = Antioxidant activity assessed as peroxyl radical-scavenging activity at 1 mM by EPR spectroscopy; type: functional
Summary of the method: (§2)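 Alkylperoxyl radicals generated by thermolysis of 2,2-azobis-2-amidinopropane dihydrochloride (25 mM) in aerobic PBS at 37°C. EPR run in PBS pH 7.4 with DEPMPO (1 mM) and DTPA (0.1 mM), with or without derivative. The DEPMPO-OOR adduct was quantified by double integration and expressed as percent of the untreated level.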

[4] = Antioxidant activity assessed as peroxyl radical-scavenging activity at 100 uM by EPR spectroscopy; type: functional; summary of the method: as §2
[5] = system: CHO; assay: Antioxidant activity in CHO cells assessed as protection from H2O2-induced toxicity at 50 uM pretreated for 2 hrs before H2O2 challenge measured after 1 hr by MTT assay; type: functional, Cricetulus griseus
Summary of the method: (§3)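 Cells grown to 80% confluence at 37°C in 5% CO2, trypsinized and seeded at about 7,000 cells/well. After 24–48 h they were exposed to derivative for 2 h, then to H2O2 at 1 mM for 1 h. Viability was read by MTT-to-formazan conversion, with at least 6 repeats.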

[6] = Antioxidant activity in HSMC assessed as protection from H2O2-induced toxicity at 50 uM pretreated for 2 hrs before H2O2 challenge measured after 1 hr by MTT assay; type: functional, Homo sapiens; summary of the method: as §3

Compound | Activity [1] [%] | Activity [2] | Activity [3] [%] | Activity [4] [%] | Activity [5] [%] | Activity [6] [%]
COc1ccc(CCN(C)CCCC(CNC(=O)C2CC(C)(C)N(O)C2(C)C)(c2ccc(OC)c(OC)c2)C(C)C)cc1OC (centres undefined) | 100 | 84.2% | 100 | 98 | 62.1 | 40.2
COc1ccc(CCN(C)CCCC(CNC(=O)C2=C(c3ccccc3)C(C)(C)N(O)C2(C)C)(c2ccc(OC)c(OC)c2)C(C)C)cc1OC (centres undefined) | 100 | 79.3% | 100 | 86.1 | 68.3 | 47.5
COc1ccc(CCN(C)CCCC(CNC(=O)C2=CC(C)(C)N(O)C2(C)C)(c2ccc(OC)c(OC)c2)C(C)C)cc1OC (centres undefined) | 55.2 |  | 14.9 |  | 48.9 | 59.1
COc1ccc(CCN(C)CCCC(CNCC2=CC(C)(C)NC2(C)C)(c2ccc(OC)c(OC)c2)C(C)C)cc1OC (centres undefined) | 100 | 73.8% | 100 | 89.8 | 71.2 | 39.1
COc1ccc(CCN(C)CCCC(CNC(=O)C2=CC(C)(C)N(C)C2(C)C)(c2ccc(OC)c(OC)c2)C(C)C)cc1OC (centres undefined) | 60.7 |  | 89.8 |  | 55.5 | 48.7
COc1ccc(CCN(C)CCC[C@@](CNC(=O)C2=CC(C)(C)N(O)C(C)(C)C2)(c2ccc(OC)c(OC)c2)C(C)C)cc1OC | 100 | 66.5% | 100 | 91.4 | 46.1 | 33.1
COc1ccc(CCN(C)CCCC(CNC(=O)C2=CC(C)(C)NC2(C)C)(c2ccc(OC)c(OC)c2)C(C)C)cc1OC (centres undefined) | 34.9 |  | 84.1 |  | 53.5 | 53.7
COc1ccc(CCN(C)CCCC(CNC(=O)C2=C(C)C(C)(C)N(O)C2(C)C)(c2ccc(OC)c(OC)c2)C(C)C)cc1OC (centres undefined) | 100 | 78.2% | 100 | 100 | 60 | 39.7
COc1ccc(CCN(C)CCCC(CNC(=O)C2CC(C)(C)N(O)C(C)(C)C2)(c2ccc(OC)c(OC)c2)C(C)C)cc1OC (centres undefined) | 100 | 76.5% | 90.1 |  | 50.3 | 40.2
COc1ccc(CCN(C)CCCC(CNCC2=CC(C)(C)N(O)C2(C)C)(c2ccc(OC)c(OC)c2)C(C)C)cc1OC (centres undefined) | 100 | 88.5% | 100 | 92.9 | 63.6 | 43.3
COc1ccc(CCN(C)CCCC(CNC(=O)CC2(C)CCC(C)(C)N2O)(c2ccc(OC)c(OC)c2)C(C)C)cc1OC (centres undefined) | 100 | 70.7% and 78.1% | 100 | 89.2 | 54 | 44

From ChEMBL document CHEMBL1156228 (2010)
